ChEMBL document CHEMBL1143594, “Selective estrogen receptor modulators in the ruthenocene series. Synthesis and biological behavior” (J Med Chem, 2005)

Assays:
[1] = Octanol-water partition coefficient (logP) of the compound measured by RP-HPLC; assay type: physicochemical
Procedure, shortened: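 Reverse-phase HPLC capacity factors measured in an organic phase of 85%-60% methanol containing 0.25% octanol, against an aqueous phase of 0.15% n-decylamine in 0.02 M MOPS pH 7.4 made with octanol-saturated water. Extrapolated to 100% aqueous to give kNw. log Po/w = 0.13418 + 0.98452 log kNw.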

[2] = target: Estrogen receptor beta (Homo sapiens) (UniProt Q92731); assay: Relative binding affinity for Estrogen receptor beta
Sequence of Estrogen receptor beta (Homo sapiens) (Q92731 whole entry): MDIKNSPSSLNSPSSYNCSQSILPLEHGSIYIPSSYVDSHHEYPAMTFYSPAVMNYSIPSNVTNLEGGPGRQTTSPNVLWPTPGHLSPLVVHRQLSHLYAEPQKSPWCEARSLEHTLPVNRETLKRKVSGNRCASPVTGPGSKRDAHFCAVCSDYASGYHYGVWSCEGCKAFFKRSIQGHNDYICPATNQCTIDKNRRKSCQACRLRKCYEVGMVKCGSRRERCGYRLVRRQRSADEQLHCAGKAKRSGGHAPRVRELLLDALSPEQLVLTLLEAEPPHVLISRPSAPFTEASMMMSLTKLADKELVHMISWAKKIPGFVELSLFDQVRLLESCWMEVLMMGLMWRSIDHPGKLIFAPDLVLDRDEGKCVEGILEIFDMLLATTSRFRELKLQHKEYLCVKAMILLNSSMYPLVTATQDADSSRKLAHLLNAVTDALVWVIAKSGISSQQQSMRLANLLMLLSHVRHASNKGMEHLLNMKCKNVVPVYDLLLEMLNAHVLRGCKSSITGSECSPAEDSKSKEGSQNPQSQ

Structure (SMILES) | logP [1] | relative binding affinity (RBA) [2]
CC/C(=C(/c1ccc(O)cc1)c1ccc(OCCN(C)C)cc1)c1ccccc1 [listing 1 of 3 here] | 3.4 | 
CC/C(=C(/c1ccc(O)cc1)c1ccc(OCCN(C)C)cc1)c1ccccc1 [listing 2 of 3 here] | 3.2 | 
C[C@]12CC[C@@H]3c4ccc(O)cc4CC[C@H]3[C@@H]1CC[C@@H]2O [ESTRADIOL] | 3.5 | 100
CC/C(=C(/c1ccc(O)cc1)c1ccc(OCCN(C)C)cc1)c1ccccc1 [listing 3 of 3 here] |  | 18.5
